Laboratory results published in ChEMBL document CHEMBL1140161, “Structure-activity relationships in 1,4-benzodioxan-related compounds. 9. From 1,4-benzodioxane to 1,4-dioxane ring as a promising template of novel alpha1D-adrenoreceptor antagonists, 5-HT1A full agonists, and cytotoxic agents” (J Med Chem, 2008).

What was measured:
[1] = target: T1, Alpha-1A adrenergic receptor (Rattus norvegicus) (UniProt P43140); experiment: Antagonist activity at alpha1A adrenoceptor in Wistar rat prostatic vas deferens assessed as inhibition of (-)-noradrenaline-induced contraction after 30 mins; assay type: functional, tissue-based
T1 sequence (whole entry): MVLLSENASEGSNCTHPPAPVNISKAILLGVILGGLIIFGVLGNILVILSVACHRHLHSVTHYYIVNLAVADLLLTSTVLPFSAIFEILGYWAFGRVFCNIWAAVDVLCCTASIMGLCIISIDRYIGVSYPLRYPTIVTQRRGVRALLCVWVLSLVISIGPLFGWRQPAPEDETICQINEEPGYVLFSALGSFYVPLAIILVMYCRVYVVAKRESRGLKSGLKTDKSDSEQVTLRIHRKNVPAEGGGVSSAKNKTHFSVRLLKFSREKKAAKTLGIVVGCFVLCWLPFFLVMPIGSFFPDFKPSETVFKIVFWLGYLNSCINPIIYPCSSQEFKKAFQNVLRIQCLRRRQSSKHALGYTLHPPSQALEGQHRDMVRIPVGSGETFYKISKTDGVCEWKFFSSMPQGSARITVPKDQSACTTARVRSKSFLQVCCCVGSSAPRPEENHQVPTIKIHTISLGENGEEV

[2] = target: T2, Alpha-1B adrenergic receptor (Rattus norvegicus) (UniProt P15823); experiment: Antagonist activity at alpha1B adrenoceptor in Wistar rat spleen assessed as inhibition of (-)-phenylephrine-induced contraction after 30 mins; assay type: functional, tissue-based
T2 sequence (whole entry): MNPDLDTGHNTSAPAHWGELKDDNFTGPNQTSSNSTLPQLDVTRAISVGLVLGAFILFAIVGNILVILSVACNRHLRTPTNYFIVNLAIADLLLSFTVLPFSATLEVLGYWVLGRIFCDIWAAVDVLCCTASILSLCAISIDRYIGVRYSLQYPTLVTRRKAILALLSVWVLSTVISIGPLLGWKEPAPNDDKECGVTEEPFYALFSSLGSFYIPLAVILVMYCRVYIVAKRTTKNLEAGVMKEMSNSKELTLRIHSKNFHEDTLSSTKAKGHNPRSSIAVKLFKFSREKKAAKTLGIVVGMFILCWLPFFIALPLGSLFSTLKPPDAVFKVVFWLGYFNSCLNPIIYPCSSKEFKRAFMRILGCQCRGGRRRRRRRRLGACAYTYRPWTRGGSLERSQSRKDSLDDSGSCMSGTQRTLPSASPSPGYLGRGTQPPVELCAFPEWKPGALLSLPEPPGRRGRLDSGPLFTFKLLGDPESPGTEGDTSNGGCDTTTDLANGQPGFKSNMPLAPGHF

[3] = target: T3, Alpha-1D adrenergic receptor (Rattus norvegicus) (UniProt P23944); experiment: Antagonist activity at Alpha-1D adrenoceptor in Wistar rat thoracic aorta assessed as inhibition of (-)-noradrenaline-induced contraction after 30 mins; assay type: functional, tissue-based
T3 sequence (whole entry): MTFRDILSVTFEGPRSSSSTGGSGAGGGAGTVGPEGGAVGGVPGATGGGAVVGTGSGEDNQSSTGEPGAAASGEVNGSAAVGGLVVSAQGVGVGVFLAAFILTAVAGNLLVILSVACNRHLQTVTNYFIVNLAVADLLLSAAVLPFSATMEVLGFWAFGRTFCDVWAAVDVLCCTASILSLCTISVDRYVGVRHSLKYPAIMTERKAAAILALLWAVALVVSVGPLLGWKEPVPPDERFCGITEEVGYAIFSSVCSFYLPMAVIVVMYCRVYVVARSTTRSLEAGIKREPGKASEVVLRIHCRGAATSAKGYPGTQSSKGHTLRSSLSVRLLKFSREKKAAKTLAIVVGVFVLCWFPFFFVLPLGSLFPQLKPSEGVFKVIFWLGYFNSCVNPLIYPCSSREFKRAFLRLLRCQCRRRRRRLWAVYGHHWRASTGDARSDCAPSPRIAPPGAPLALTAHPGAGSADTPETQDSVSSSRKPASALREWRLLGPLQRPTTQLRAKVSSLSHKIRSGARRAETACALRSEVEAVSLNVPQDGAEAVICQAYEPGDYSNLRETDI

[4] = test system: PC-3; experiment: Cytotoxicity against human PC3 cells after 48 hrs by SRB assay; assay type: functional; conditions: PC-3, 48 h; for CC50: read-out: LC50 (the source's name)
Summary of the method: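 PC-3 human prostate cancer cells. Growth measured by sulforhodamine B staining following the NCI protocol. […] Values are means of quadruplicate determinations ± standard error (n = 5).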

[5] = target: T4, 5-hydroxytryptamine receptor 1A (Homo sapiens) (UniProt P08908); experiment: Agonist activity at human cloned 5HT1A receptor expressed in human HeLa cell membrane assessed as stimulation of [35S]GTPgammaS binding; assay type: functional, cell membranes
T4 sequence (whole entry): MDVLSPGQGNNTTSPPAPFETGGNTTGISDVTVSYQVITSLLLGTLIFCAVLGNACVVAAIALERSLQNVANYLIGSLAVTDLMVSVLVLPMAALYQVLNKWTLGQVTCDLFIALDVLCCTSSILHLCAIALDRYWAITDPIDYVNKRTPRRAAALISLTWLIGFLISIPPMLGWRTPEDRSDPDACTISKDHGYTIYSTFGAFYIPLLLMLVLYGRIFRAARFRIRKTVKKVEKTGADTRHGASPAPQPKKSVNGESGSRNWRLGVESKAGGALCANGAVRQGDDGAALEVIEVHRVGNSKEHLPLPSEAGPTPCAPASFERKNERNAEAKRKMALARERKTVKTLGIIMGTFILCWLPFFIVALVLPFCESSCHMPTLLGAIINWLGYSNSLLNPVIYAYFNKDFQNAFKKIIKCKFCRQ
Summary of the method: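 Membranes from HeLa cells expressing cloned human 5-HT1A receptor; agonist-stimulated [35S]GTPγS binding measured. pD2 is the negative log of the agonist concentration giving 50% of maximal [35S]GTPγS binding stimulation; values from two to three experiments.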

[6] = target: T4, 5-hydroxytryptamine receptor 1A (Homo sapiens); experiment: Agonist activity at human cloned 5HT1A receptor expressed in HeLa cell membrane assessed as stimulation of [35S]GTPgammaS binding relative to 5-hydroxytryptamine; assay type: functional, cell membranes
Summary of the method: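 Activation measured as [35S]GTPγS binding in membranes from HeLa cells expressing cloned human 5-HT1A receptor. pD2 is the negative log of agonist concentration giving 50% of maximal stimulation, from two to three experiments agreeing within 20%. Efficacy is given relative to 5-HT.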

[7] = target: T5, Alpha-1B adrenergic receptor (Homo sapiens, UniProt P35368); experiment: Displacement of [3H]prazosin from human cloned Alpha-1B adrenoceptor expressed in CHO cells; assay type: cell-based
T5 sequence (P35368 whole entry): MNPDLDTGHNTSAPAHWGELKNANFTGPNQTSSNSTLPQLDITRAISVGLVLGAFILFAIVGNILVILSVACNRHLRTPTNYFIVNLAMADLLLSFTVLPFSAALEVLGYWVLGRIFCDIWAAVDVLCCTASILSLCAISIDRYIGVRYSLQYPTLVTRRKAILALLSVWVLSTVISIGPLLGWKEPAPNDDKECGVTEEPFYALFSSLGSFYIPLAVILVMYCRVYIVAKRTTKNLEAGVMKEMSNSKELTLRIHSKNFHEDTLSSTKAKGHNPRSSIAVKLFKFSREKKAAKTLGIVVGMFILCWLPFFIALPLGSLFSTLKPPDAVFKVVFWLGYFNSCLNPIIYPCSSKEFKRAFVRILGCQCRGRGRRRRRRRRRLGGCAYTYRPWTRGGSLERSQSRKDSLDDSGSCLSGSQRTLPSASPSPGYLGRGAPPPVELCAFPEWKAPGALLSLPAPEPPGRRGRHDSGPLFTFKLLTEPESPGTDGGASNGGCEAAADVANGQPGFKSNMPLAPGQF
Summary of the method: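 [3H]prazosin binding to cloned human α1-adrenoceptor subtypes expressed in CHO cell membranes. Affinity reported as pKi for each subtype.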

| Structure (SMILES) | pKb [2] | GI50 [4] [µM] | TGI [4] [µM] | CC50 [4] [µM] | pD2 [5] | %max [6] | other results |
| --- | --- | --- | --- | --- | --- | --- | --- |
| COc1cccc(OC)c1OCCNCC1COc2ccccc2O1 (configuration not stated) | 8.16 | 64.6 | 199 | > 200 |  |  | pKb [1]: 9.51; pKb [3]: 8.8 |
| COc1ccccc1N1CCN(CCN2C(=O)CC3(CCCC3)CC2=O)CC1 | 7.48 |  |  |  | 9.27 | 26 |  |
| NCCc1c[nH]c2ccc(C(N)=O)cc12 |  |  |  |  | 8.45 | 96 |  |
| NCCc1c[nH]c2ccc(O)cc12 |  |  |  |  | 7.3 |  |  |
| CCCN(CCC)C1CCc2cccc(O)c2C1 (configuration not stated) [8-OH-DPAT] |  |  |  |  |  | 100 | Ki [7]: > 1000 nM |
| COc1cc2nc(N3CCN(C(=O)C4COc5ccccc5O4)CC3)nc(N)c2cc1OC (configuration not stated) [DOXAZOSIN] |  | 26.9 | 49 | 75.8 |  |  |  |
